The results in this text go back to the RNAGym collection of RNA variant scans (doi:10.1126/science.aae0568).

Fewer inactive variants are shown than the library holds.

B1: tRNA (parent)
chain: GUUCCGUUGGCGUAAUGGUAACGCGUCUCCCUCCUAAGGAGAAGACUGCGGGUUCGAGUCCCGUACGGAACG

In this data set the parent is B1. Kind of data set: yeast fitness relative to wild type (ratio to wild type); higher = fitter; tRNA-Arg(CCU), competitive growth, 37 C, YPD. An outline of the steps: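 Genotype frequency changes were the basis for Darwinian fitness relative to wild type. The frequencies came from 100-nucleotide paired-end sequencing of gene amplicons from the start population and each end population of pooled yeast strains with tRNA-Arg(CCU) gene variants at the native locus. Competition ran in YPD at 37°C for 24 hours in six replicates, genotypes needed ≥ 100 starting reads, and estimates < 0.5 were set to 0.5.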
Regarding GUUCCGUUGGCGUAAUGGUAACGCGUCUCCCUCCUCAGGAGAAGACUGCGGGUUCGAAUCCCGUACGGAACG, the yeast fitness came to 0.618.

Turning to GUUCCGUUGGCGUAAUGGUAACGCGUCUCCCUCCUCAGGAGAAGACUGCGGGUUCGUGUCCCGUACGGAACG, the yeast fitness was determined as 0.509.

Turning to GUUCCGUUGGCGUAAUGGUAACGCGUCUCCCUCCUCAGGAGAAGACUGCGGGUUCGUGUACCGUACGGAACG, the yeast fitness is ≤ 0.5.

Regarding GUUCCGUUGGCGUAAUGGUAACGCGUCUCCCUCCUCAGGAGAAGACUGCGGGUUCGAGUCCCGUAUGGAACG, the yeast fitness was 0.575.

Regarding GUUCCGUUGGCGUAAUGGUAACGCGUCUCCCUCCUCACGAGAAGACUGCCAGUUCGAGUCCCCUACGGAACG, the yeast fitness stood at 0.642.

Turning to GUUCCGUUGGCGUAAUGGUAACGCGUCUCCCUCCUCAGGAGAAGACUGCGGGUUCCCGUCCCGUACGGAACG, the yeast fitness turned out to be 0.593.

As to GUUCCGUUGGCGUAAUGGUAACGCGUCUCCCUCCUCACGAGAAGGCUGCGGGUUCGAGUCCCGUACGGAACG, the yeast fitness was found to be 0.585.

Consider GUUCCGUUGGCGUAAUGGUAACGCGUCUCCCUCCUCAGGAGAAGACUGCGGGUUUGAGUCCCGUAAGGAACG, for which the yeast fitness is ≤ 0.5.

With GUUCCGUUGGCGUAAUGGUAACGCGUCUCCCUCCUGCGGAGAGGACUGCGGGUUCGAGUCCCGUACGGAACG, the yeast fitness is 0.63.

Take GUUCCGUUGGCGUAAUGGUAACGCGUCUCCCUCCUCACGAGAAGACUGCGGGUUCGAGUCCCGUACGGAACG: the yeast fitness came to 0.524.

Turning to GUUCCGUUGGCGUAAUGGUAACGCGUCUCCCUCCUCAGGAGAAGACUCCGGGUUCGAGUCCUGUACGGAACG, the yeast fitness was ≤ 0.5.

With GUUCCGUUGGCGUAAUGGUAACGCGUCUCCCUCCUGUGGAGAAGACUGCGGGUUCGAGUCGCGUACGGAACG, the yeast fitness was ≤ 0.5.

Turning to GUUCCGUUGGCGUAAUGGUAACGCGUCUCCCUCCUCAGGAGAAGACUGCGGGUUCGAGUCCCGUACGAAACG, the yeast fitness was 0.56.

Take GUUCCGUUGGCGUAAUGGUAACGCGUCUCCCUCCUCAGGAGAAGACUGCCGGCUCGAGUCCCGUACGGAACG: the yeast fitness was ≤ 0.5.

GUUCCGUUGGCGUAAUGGUAACGCGUCUCCCUCCUCAGGAGAAGAGUGCGAGUUCGAGUCCCGUACGGAACG: the yeast fitness was ≤ 0.5.

Consider GUUCCGUUGGCGUAAUGGUAACGCGUCUCCCUCCUCAGGAGAAGACUGCGGGUUCGAGUCCCGAACGGAACG, for which the yeast fitness amounted to 0.932.

GUUCCGUUGGCGUAAUGGUAACGCGUCUCCCUCCUCAGGAGAAGACUGCGGGUUCGAGUCCCGCACGGAACG: the yeast fitness came out at 0.824.

Consider GUUCCGUUGGCGUAAUGGUAACGCGUCUCCCUCCUCAGGAGAAGACAGCGGGUUCUAGUCCCGUACGGAACG, for which the yeast fitness was 0.617.

For the variant GUUCCGUUGGCGUAAUGGUAACGCGUCUCCCUCCUCAGGAGAAGAGUGCGGGUUCGAGUCCCGUACGGAACG, the yeast fitness came out at 0.543.

On to GUUCCGUUGGCGUAAUGGUAACGCGUCUCCCUCCUCAGGAGAAGAUUGCGGGUUCGAGUCCCGUACGGAACG, for which the yeast fitness turned out to be 0.577.

With GUUCCGUUGGCGUAAUGGUAACGCGUCUCCCUCCUCAGGAGAAGACUGCGGGUUCGAGCCCCGUACGGAACG, the yeast fitness was found to be 0.562.

On to GUUCCGUUGGCGUAAUGGUAACGCGUCUCCCUCCUGUGGAGAAGACUGCGGGUUCCAGUCCCGUACGGAACG, for which the yeast fitness was ≤ 0.5.

Take GUUCCGUUGGCGUAAUGGUAACGCGUCUCCCUCCUCAGGAGAAGACUGCGGGUUCGAGUUCUGUCCGGAACG: the yeast fitness was ≤ 0.5.

GUUCCGUUGGCGUAAUGGUAACGCGUCUCCCUCCUCAGGAGAAGACUGCAGGUUCGAGUCCCGUACGGAACG: the yeast fitness worked out at 0.608.

As for GUUCCGUUGGCGUAAUGGUAACGCGUCUCCCUCCUCAGGAGAAGACUGAGGGUCCGAGUCCCGCACGGAACG, the yeast fitness was ≤ 0.5.

For the variant GUUCCGUUGGCGUAAUGGUAACGCGUCUCCCUCCUCAGGAGAAGACUGUGGGUUCGAGUCCCGUACCGAACG, the yeast fitness came to 0.532.

As for GUUCCGUUGGCGUAAUGGUAACGCGUCUCCCUCCUCAGGAGAAGACUGCGGGUUCGAGUCUCGUACGGAACG, the yeast fitness came to 0.581.

On to GUUCCGUUGGCGUAAUGGUAACGCGUCUCCCUCCUCAGGAGAAGACUGCGGAUUCGAGUCCCGUACGGAACG, for which the yeast fitness was ≤ 0.5.

Regarding GUUCCGUUGGCGUAAUGGUAACGCGUCUCCCUCCUGAGGCGGAGACUGCGGGUUCGAGUCUCGUACGGAACG, the yeast fitness worked out at 0.566.

Regarding GUUCCGUUGGCGUAAUGGUAACGCGUCUCCCUCCUCAGGAAAAGACUGCGGGCUCGAGUCCCGUUCGGAACG, the yeast fitness is ≤ 0.5.

Turning to GUUCCGUUGGCGUAAUGGUAACGCGUCUCCCUCCUCAGGAGAAGACUACGGGUUCGAGUCCCGUACGGAACG, the yeast fitness turned out to be 0.594.

Turning to GUUCCGUUGGCGUAAUGGUAACGCGUCUCCCUCCUCAGGAGAAGACUGCGGGUUCGAGUCCCGUACGGUACG, the yeast fitness stood at 0.63.

On to GUUCCGUUGGCGUAAUGGUAACGCGUCUCCCUCCUGUGGAGAAGACUGCGGGUUCGAGUCCCGUAAGGUACG, for which the yeast fitness was ≤ 0.5.

For GUUCCGUUGGCGUAAUGGUAACGCGUCUCCCUCCUCAGGAGAAGACUGCGGGAUCGAGUCCCGUACGGAACG, the yeast fitness is 0.643.

On to GUUCCGUUGGCGUAAUGGUAACGCGUCUCCCUCCUCAAGAGAAGACUGCGGGUUCGAAUCCCGUACGGAACG, for which the yeast fitness amounted to 0.562.

For GUUCCGUUGGCGUAAUGGUAACGCGUCUCCCUCCUCACGAGAAGACUGCGGAUUCGAGUCCCGUACGGAACG, the yeast fitness is ≤ 0.5.

For the variant GUUCCGUUGGCGUAAUGGUAACGCGUCUCCCUCCUGUGGAGAAGACUGCGGGUUCGAGUCCCGCGCGGAACG, the yeast fitness is ≤ 0.5.

GUUCCGUUGGCGUAAUGGUAACGCGUCUCCCUCCUCAGGAGAAUACUGCGGGUUCGAGUCCCGUACGGAACG: the yeast fitness is ≤ 0.5.
